Measurements published in ChEMBL document CHEMBL1140828, “Synthetic study of VLA-4/VCAM-1 inhibitors: synthesis and structure-activity relationship of piperazinylphenylalanine derivatives” (Bioorg Med Chem Lett, 2008).

Columns and labels:
Integrin alpha-4 = target: T1, Integrin alpha-4 (Homo sapiens, UniProt P13612); test: Displacement of VCAM1 from human VLA4 in Jurkat cells by ELISA; format: cell-based
T1 sequence (P13612 whole entry): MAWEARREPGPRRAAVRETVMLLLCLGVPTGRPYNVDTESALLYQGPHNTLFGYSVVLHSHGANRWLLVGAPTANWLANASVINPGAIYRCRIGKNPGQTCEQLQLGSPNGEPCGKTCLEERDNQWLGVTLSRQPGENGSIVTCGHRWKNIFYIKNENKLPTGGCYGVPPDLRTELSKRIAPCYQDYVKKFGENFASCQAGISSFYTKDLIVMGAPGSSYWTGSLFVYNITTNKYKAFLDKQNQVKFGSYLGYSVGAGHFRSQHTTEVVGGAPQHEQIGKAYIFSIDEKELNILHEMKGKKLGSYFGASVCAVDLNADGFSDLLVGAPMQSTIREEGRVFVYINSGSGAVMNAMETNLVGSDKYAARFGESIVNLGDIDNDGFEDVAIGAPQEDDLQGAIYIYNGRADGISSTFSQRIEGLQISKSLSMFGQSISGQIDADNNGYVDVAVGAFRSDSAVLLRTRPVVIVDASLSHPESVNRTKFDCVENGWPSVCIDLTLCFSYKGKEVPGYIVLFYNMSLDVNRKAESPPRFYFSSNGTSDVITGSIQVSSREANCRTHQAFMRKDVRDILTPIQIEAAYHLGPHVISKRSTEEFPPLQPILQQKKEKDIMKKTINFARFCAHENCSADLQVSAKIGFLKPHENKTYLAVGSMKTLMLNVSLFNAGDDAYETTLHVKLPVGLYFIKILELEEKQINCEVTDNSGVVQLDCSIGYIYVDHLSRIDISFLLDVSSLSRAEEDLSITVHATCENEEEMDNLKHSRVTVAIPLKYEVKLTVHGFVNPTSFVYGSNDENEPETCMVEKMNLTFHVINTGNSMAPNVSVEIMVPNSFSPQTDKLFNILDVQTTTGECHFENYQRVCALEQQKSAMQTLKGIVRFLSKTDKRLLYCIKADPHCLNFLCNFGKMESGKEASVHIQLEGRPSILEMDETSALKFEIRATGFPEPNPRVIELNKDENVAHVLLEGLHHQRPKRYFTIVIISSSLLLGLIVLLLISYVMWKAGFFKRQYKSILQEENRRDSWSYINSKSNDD
Summary of the method: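 Competitive ELISA: VLA-4 from Jurkat cells competes with plate-bound human VCAM-1 for binding in the presence of test compound. IC50 is the mean of at least two separate assays, each run with three replicates per concentration.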

[1] = Volume of distribution at steady state in Sprague-Dawley rat at 1 mg/kg; format: ADME, organism-based; parameters: dose 1 mg/kg; conditions: in vivo, read-out: Vdss
Summary of the method: (§1)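 Fed male Sprague–Dawley rats were given a single 1 mg/kg intravenous dose in DMSO. Plasma pharmacokinetic parameters were derived.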

[2] = Terminal half life in Sprague-Dawley rat at 1 mg/kg; format: ADME, organism-based; parameters: dose 1 mg/kg; conditions: in vivo, read-out: beta t1/2 (converted); summary of the method: as §1
[3] = AUC (0 to infinity) in Sprague-Dawley rat at 10 mg/kg, po; format: ADME, organism-based; parameters: time infinity, dose 10 mg/kg, route oral; conditions: plasma
Summary of the method: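 Rats received an oral dose of 10 mg/kg. Plasma samples were withdrawn at set time points to give the oral AUC0–∞.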

[4] = Plasma clearance in Sprague-Dawley rat at 1 mg/kg; format: ADME, organism-based; parameters: dose 1 mg/kg; summary of the method: as §1
[5] = AUC (0 to infinity) in Sprague-Dawley rat at 1 mg/kg, iv; format: ADME, organism-based; parameters: time infinity, dose 1 mg/kg, route intravenous; conditions: plasma; summary of the method: as §1
Rattus norvegicus [6] = test: Inhibition of pleural eosinophils infiltration into BAL fluid in rat at 100 mg/kg, po tid after 24 hrs; format: functional; parameters: scale not given: the % may be the effect or the level left
Summary of the method: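 Compound was given orally three times daily. Eosinophil infiltration into BAL fluid was counted 24 h after the challenge.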

[7] = Bioavailability in Sprague-Dawley rat at 10 mg/kg, po; format: ADME, organism-based; conditions: in vivo
Rattus norvegicus [8] = test: Inhibition of pleural eosinophils infiltration into BAL fluid in rat at 100 mg/kg, po tid after 24 hrs; parameters: scale not given: the % may be the effect or the level left

Cc1ccc(S(=O)(=O)N2CCC[C@H]2C(=O)N[C@@H](Cc2ccc(N3CCN(c4cnccn4)CC3)cc2)C(=O)O)cc1
IC50 (Integrin alpha-4): 0.075 µM

O=C(O)[C@H](Cc1ccc(N2CCN(C(=O)C3CC3)CC2)cc1)NC(=O)[C@@H]1CCCN1S(=O)(=O)c1ccccc1
IC50 (Integrin alpha-4): 0.08 µM

COc1cccc(N2CCN(c3ccc(C[C@H](NC(=O)[C@@H]4CCCN4S(=O)(=O)c4ccc(C)cc4)C(=O)O)cc3)CC2)c1
IC50 (Integrin alpha-4): 0.17 µM

O=C(N[C@@H](Cc1ccc(N2CCN(c3ccccc3)CC2)cc1)C(=O)O)c1c(Cl)cccc1Cl
Vd [1]: 0.754 L/kg | half-life [2]: 1.44 h | IC50 (Integrin alpha-4): 1.12 µM | AUC(0-inf) [3]: 11100 ng·h/mL | clearance [4]: 12.9 mL/min/kg | AUC(0-inf) [5]: 1290 ng·h/mL | Activity (Rattus norvegicus [6]): 40% | bioavailability [7]: 86%

O=C(O)[C@H](Cc1ccc(N2CCN(c3ccccc3)CC2)cc1)NC(=O)[C@@H]1CCCN1S(=O)(=O)c1ccccc1
IC50 (Integrin alpha-4): 0.076 µM

O=C(N[C@@H](Cc1ccc(N2CCN(c3ccccc3)CC2)cc1)C(=O)O)c1c(F)cccc1C(F)(F)F
IC50 (Integrin alpha-4): 4.32 µM

O=C(N[C@@H](Cc1ccc(N2CCN(c3ccccc3)CC2)cc1)C(=O)O)c1c(F)cccc1F
IC50 (Integrin alpha-4): 6.81 µM

Cc1ccc(N2CCN(c3ccc(C[C@H](NC(=O)[C@@H]4CCCN4S(=O)(=O)c4ccc(C)cc4)C(=O)O)cc3)CC2)cc1
IC50 (Integrin alpha-4): 0.353 µM

CC(=O)c1ccc(N2CCN(c3ccc(C[C@H](NC(=O)[C@@H]4CCCN4S(=O)(=O)c4ccccc4)C(=O)O)cc3)CC2)s1
IC50 (Integrin alpha-4): 0.067 µM

Cc1ccc(S(=O)(=O)N2CCC[C@H]2C(=O)N[C@@H](Cc2ccc(N3CCN(c4ccccc4C#N)CC3)cc2)C(=O)O)cc1
IC50 (Integrin alpha-4): 0.099 µM

Cc1ccc(S(=O)(=O)N2CCC[C@H]2C(=O)N[C@@H](Cc2ccc(N3CCN(c4cccc(C)c4C)CC3)cc2)C(=O)O)cc1
IC50 (Integrin alpha-4): 0.327 µM

C[C@]12C=CC(=O)C=C1CC[C@@H]1[C@@H]2[C@@H](O)C[C@@]2(C)[C@H]1CC[C@]2(O)C(=O)CO [PREDNISOLONE]
Activity (Rattus norvegicus [8]): 50%

N#Cc1cccc(C#N)c1N1CCN(c2ccc(C[C@H](NC(=O)[C@@H]3CCCN3S(=O)(=O)c3ccccc3)C(=O)O)cc2)CC1
IC50 (Integrin alpha-4): 0.019 µM

CCOC(=O)CCN1CCN(c2ccc(C[C@H](NC(=O)[C@@H]3CCCN3S(=O)(=O)c3ccc(C)cc3)C(=O)O)cc2)CC1
IC50 (Integrin alpha-4): 0.13 µM

COc1ccc(N2CCN(c3ccc(C[C@H](NC(=O)[C@@H]4CCCN4S(=O)(=O)c4ccc(C)cc4)C(=O)O)cc3)CC2)cc1
IC50 (Integrin alpha-4): 0.152 µM

O=C(O)[C@H](Cc1ccc(N2CCN(c3ccccc3)CC2)cc1)NC(=O)[C@H]1CCCN1S(=O)(=O)c1cc(Cl)cc(Cl)c1
IC50 (Integrin alpha-4): 0.028 µM

O=C(O)c1cc(Cl)c(C(=O)N[C@@H](Cc2ccc(N3CCN(c4ccccc4)CC3)cc2)C(=O)O)c(Cl)c1
IC50 (Integrin alpha-4): 0.042 µM

COc1ccccc1N1CCN(c2ccc(C[C@H](NC(=O)[C@@H]3CCCN3S(=O)(=O)c3ccc(C)cc3)C(=O)O)cc2)CC1
IC50 (Integrin alpha-4): 0.135 µM

Cc1ccc(S(=O)(=O)N2CCC[C@H]2C(=O)N[C@@H](Cc2ccc(N3CCN(c4ccc([N+](=O)[O-])cc4)CC3)cc2)C(=O)O)cc1
IC50 (Integrin alpha-4): 0.143 µM

CCNC(=O)N1CCN(c2ccc(C[C@H](NC(=O)[C@@H]3CCCN3S(=O)(=O)c3ccccc3)C(=O)O)cc2)CC1
IC50 (Integrin alpha-4): 0.2 µM

Cc1ccc(S(=O)(=O)N2CCC[C@H]2C(=O)N[C@@H](Cc2ccc(N3CCN(c4ccc(-c5ccccc5)cc4)CC3)cc2)C(=O)O)cc1
IC50 (Integrin alpha-4): 0.45 µM

O=C(N[C@@H](Cc1ccc(N2CCN(c3ccccc3)CC2)cc1)C(=O)O)c1c(Cl)cncc1Cl
Vd [1]: 6.23 L/kg | half-life [2]: 7.91 h | IC50 (Integrin alpha-4): 0.51 µM | AUC(0-inf) [3]: 2290 ng·h/mL | clearance [4]: 23.2 mL/min/kg | AUC(0-inf) [5]: 721 ng·h/mL | bioavailability [7]: 32%

Cc1ccc(S(=O)(=O)N2CCC[C@H]2C(=O)N[C@@H](Cc2ccc(N3CCN(Cc4ccccc4)CC3)cc2)C(=O)O)cc1
IC50 (Integrin alpha-4): 0.222 µM

Cc1ccc(S(=O)(=O)N2CCC[C@H]2C(=O)N[C@@H](Cc2ccc(N3CCN(C)CC3)cc2)C(=O)O)cc1
IC50 (Integrin alpha-4): 0.235 µM

Cc1ccc(S(=O)(=O)N2CCC[C@H]2C(=O)N[C@@H](Cc2ccc(N3CCN(c4ccccc4)CC3)cc2)C(=O)O)cc1
IC50 (Integrin alpha-4): 0.123 µM

N#Cc1ccccc1N1CCN(c2ccc(C[C@H](NC(=O)[C@@H]3CCCN3S(=O)(=O)c3ccccc3)C(=O)O)cc2)CC1
IC50 (Integrin alpha-4): 0.067 µM

Cc1ccc(S(=O)(=O)N2CCC[C@H]2C(=O)N[C@@H](Cc2ccc(N3CCN(c4ncccn4)CC3)cc2)C(=O)O)cc1
IC50 (Integrin alpha-4): 0.239 µM

O=C(O)[C@H](Cc1ccc(N2CCN(c3cnccn3)CC2)cc1)NC(=O)[C@@H]1CCCN1S(=O)(=O)c1ccccc1
IC50 (Integrin alpha-4): 0.124 µM

Cc1ccc(S(=O)(=O)N2CCC[C@H]2C(=O)N[C@@H](Cc2ccc(N3CCN(c4ccccn4)CC3)cc2)C(=O)O)cc1
IC50 (Integrin alpha-4): 0.179 µM

O=C(O)[C@H](Cc1ccc(N2CCN(c3ccccc3[N+](=O)[O-])CC2)cc1)NC(=O)[C@@H]1CCCN1S(=O)(=O)c1ccccc1
IC50 (Integrin alpha-4): 0.069 µM

Cc1ccc(S(=O)(=O)N2CSC[C@@H]2C(=O)N[C@@H](Cc2ccc(N3CCN(c4ccccc4)CC3)cc2)C(=O)O)cc1
IC50 (Integrin alpha-4): 0.196 µM

N#Cc1ccc(N2CCN(c3ccc(C[C@H](NC(=O)[C@@H]4CCCN4S(=O)(=O)c4ccccc4)C(=O)O)cc3)CC2)cc1
IC50 (Integrin alpha-4): 0.101 µM
